Experimental data of several laboratories.
Lines come from different studies, so protocols differ.
OPRM1: Mu-type opioid receptor (OPRM1, Homo sapiens, UniProt P35372)
Slc6a4: Sodium-dependent serotonin transporter (Slc6a4, Rattus norvegicus, UniProt P31652)
CYP2A6: Cytochrome P450 2A6 (CYP2A6, Homo sapiens, UniProt P11509)

OC[C@@]12C[C@@H]1[C@@H](n1cnc3c(NC(C4CCCC4)C4CCCC4)nc(Cl)nc31)[C@H](O)[C@@H]2O  Ki (OPRM1; cell-free assay, radioligand): 3.5 µM
CC1=CC(=O)CC(C)(C)[C@@]1(O)/C=C/C(C)=C\C(=O)O  Kd (PYL1 (Arabidopsis thaliana, UniProt Q8VZS8); binding, MST): 63.7 µM
Cc1cc2nc3c(=O)[nH]c(=O)nc-3n(C[C@H](O)[C@H](O)[C@H](O)COP(=O)(O)OP(=O)(O)OC[C@H]3O[C@@H](n4cnc5c(N)ncnc54)[C@H](O)[C@@H]3O)c2cc1C  Kd (Far upstream element-binding protein 2 (KHSRP, Homo sapiens, UniProt Q92945); binding; lysate): 0.026 µM
Cc1cc(N)nc(CCc2cccc([C@@H](N)Cc3cc(C)cc(N)n3)c2)c1  Ki (Nitric oxide synthase 1 (Nos1, Rattus norvegicus, UniProt P29476); enzyme activity, inhibitor): ~0.1 µM
CCCN1CCN(c2ccc(-c3cncc(Cl)c3N3CCC4(CCNC4=O)CC3)cc2)CC1  Kd (Glycogen synthase kinase-3 alpha (GSK3A, Homo sapiens, UniProt P49840); cell-free assay; lysate): 1.75 µM
O=C1c2ccccc2CCN1CCCCN1CCN(c2cccc(Cl)c2Cl)CC1  Ki (5-hydroxytryptamine receptor 1D (HTR1D, Homo sapiens, UniProt P28221); ligand displacement, radioligand): > 10 µM
c1ccc(-n2nnnc2N2CCNCC2)cc1  Ki (Slc6a4; ligand displacement, radioligand): > 20 µM
O=C(NCC1CC1)c1cc(N2CC[C@H](O)C2)nc(N2CCC[C@@H](c3ccccc3)C2)n1  Ki (N-acyl-phosphatidylethanolamine-hydrolyzing phospholipase D (Napepld, Mus musculus, UniProt Q8BH82); enzyme activity, inhibitor, fluorescence): 0.18 µM
O=c1cc(-c2ccccc2)oc2c1ccc1ccccc12  Ki (CYP2A6; enzyme activity, inhibitor; 6 min, pH 7.6): > 25 µM
CN1CCN(Cc2cccc(Oc3ccccc3)c2)CC1  Ki (Slc6a4; ligand displacement, radioligand): > 20 µM
C#Cc1ccccc1-c1cc(=O)c2ccccc2o1  Ki (CYP2A6; enzyme activity, inhibitor; 6 min, pH 7.6): > 25 µM
CCCCN1CCC(COC(=O)c2ccc(N)c(OCF)c2)CC1  Ki (OPRM1; cell-free assay, radioligand): > 10 µM
C#Cc1ccc2cc(-c3ccccc3)c(=O)oc2c1  Ki (CYP2A6; enzyme activity, inhibitor; 6 min, pH 7.6): > 25 µM
Cc1occc(=S)c1O  Ki (Carbonic anhydrase 15 (Mus musculus, UniProt Q99N23); enzyme activity, inhibitor, stopped-flow): 3.1 µM
C#Cc1ccc(-c2cc(=O)c3ccccc3o2)cc1  Ki (CYP2A6; enzyme activity, inhibitor; 6 min, pH 7.6): > 25 µM
Cc1cc2c(NC(=O)c3cccc(C(=O)O)c3)cccc2nn1  Kd (Bromodomain-containing protein 4, BD1 (BRD4, Homo sapiens, UniProt O60885); binding, competition with immobilised ligand): 41 µM
